In this assay the test system is MCF-7 human breast tumor xenograft. The assay can be described thus: In vivo anticancer activity in human breast tumor xenograft model. Conditions: 10 mg/kg BW. Also noted: species or system female nude (nu/nu) mice. In outline:
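Female nu/nu mice (6~7 weeks) were given about 1.5×10^7 MCF-7 cells subcutaneously in the dorsal back, in medium:Matrigel 1:1. Estradiol cyclopentyl propionate (100 µg/mouse) was given s.c. twice weekly. Once tumors reached ≥5 mm, mice were randomised, six per group, to 5 mg/kg BW test compound for 45 days, paclitaxel 10 mg/kg, or vehicle. Tumor size, BW and toxicity signs were recorded every 4 days.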
(In general: Xenograft models place foreign cells or tissue in a host animal.)

Regarding `CC(=O)O[C@H]1C(=O)[C@@]2(C)[C@H]([C@H](OC(=O)c3ccccc3)[C@]3(O)C[C@H](OC(=O)[C@H](O)[C@@H](NC(=O)c4ccccc4)c4ccccc4)C(C)=C1C3(C)C)[C@]1(OC(C)=O)CO[C@@H]1C[C@@H]2O` [paclitaxel], the tumor growth result was “significantly (p<0.001) inhibited tumor growth”.

Source of the values: article PMC8473721 (Journal of Inflammation Research, 2021).
